# In ChEMBL document CHEMBL1121663, “(Acylaryloxy)acetic acid diuretics. 3. 2,3-Dihydro-5-acyl-2-benzofurancarboxylic acids, a new class of uricosuric diuretics” (1981):
# Values joined by “and” are separate entries in the source; they are usually repeats but may differ in a detail not shown here. Equal entries are not always repeated.
# Assays:
# [1] = tested on: Canis familiaris; experiment: Compound was tested for diuretic activity in dogs at 5 mg/kg dose after oral administration measured as microequivalent of Cl-/minute; type: functional, Canis lupus familiaris, Urine
# In short: (§1)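 Oral dog test: water loading (250 mL po, then 500 mL 1 h later). One hour later bladders were emptied by catheter and compound or placebo given in gelatin capsules. Dogs were kept in metabolism cages. Voided urine plus catheterized bladder urine was pooled at 5 h, and Na+, K+ and Cl- were measured by standard methods. Geometric means are reported.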
# [2] = tested on: Canis familiaris; experiment: Compound was tested for diuretic activity in dogs at 5 mg/kg dose after oral administration measured as microequivalent of K+/minute; type: functional, Canis lupus familiaris, Urine; in short: as §1
# [3] = tested on: Canis familiaris; experiment: Compound was tested for diuretic activity in dogs at 5 mg/kg dose after oral administration measured as microequivalent of Na+/minute; type: functional, Canis lupus familiaris, Urine; in short: as §1
# [4] = tested on: Canis familiaris; experiment: Compound was tested for diuretic activity in dogs at 5 mg/kg dose after intravenous administration measured as microequivalent of K+/minute; type: functional, Canis lupus familiaris, Urine; settings: in the assay text read “oral” for “intravenous”
# [5] = tested on: Canis familiaris; experiment: Compound was tested for diuretic activity in dogs at 5 mg/kg dose after intravenous administration measured as microequivalent of Cl-/minute; type: functional, Canis lupus familiaris, Urine; settings: in the assay text read “oral” for “intravenous”
# [6] = tested on: Rattus norvegicus; experiment: Natriuretic activity in rats at 27 mg/kg of dosage; mequiv of Na; type: functional
# In short: (§2)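 Rats housed three per metabolism cage received placebo vehicle or compound as a suspension in a final volume of 5.0 mL orally, with placebo groups run concurrently. Urine was collected over 0–5 h and analysed for Na+, K+ and Cl− by standard methods. Values are mequiv per cage, given as geometric means of three cages per dose level.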
# [7] = tested on: Rattus norvegicus; experiment: Natriuretic activity in rats at 3 mg/kg of dosage; mequiv of Na; type: functional; in short: as §2
# [8] = tested on: Rattus norvegicus; experiment: Natriuretic activity in rats at 81 mg/kg of dosage; mequiv of Na; type: functional; in short: as §2
# [9] = tested on: Rattus norvegicus; experiment: Natriuretic activity in rats at 9 mg/kg of dosage; mequiv of Na; type: functional; in short: as §2
# [10] = tested on: Canis familiaris; experiment: Diuretic activity in dogs following 5 mg/kg oral administration.
# [11] = tested on: Canis familiaris; experiment: Compound was tested for diuretic activity in dogs at 5 mg/kg dose after oral administration measured as microequivalent of Na+/minute
# [12] = tested on: Pan troglodytes; experiment: Compound was tested for natriuretic activity in chimpanzee at 5 mg/kg dose activity is measured as microequivalent of Na+/minute; muequiv of Na+/min; type: functional
# In short: (§3)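 Inulin iv gave GFR; urate and inulin clearances and Na+, K+, Cl- excretion were measured by AutoAnalyzer. Controls were three 20-min periods; compound was given orally in aqueous solution via nasal catheter. Response was the mean of eight 15-20 min periods, reported as treatment minus control from single experiments.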
# [13] = tested on: Canis familiaris; experiment: Compound was tested for diuretic activity in dogs at 5 mg/kg dose after intravenous administration measured as microequivalent of Na+/minute; 46/767 (Control/Drug treated); type: functional, Canis lupus familiaris, Urine
# [14] = Compound was tested for natriuretic activity in chimpanzee at 5 mg/kg dose activity is measured as ratio of clearance of urate / […]; Curate/Cinulin; type: functional; in short: as §3
# [15] = tested on: Canis familiaris; experiment: Compound was tested for diuretic activity in dogs at 5 mg/kg dose after intravenous administration measured as microequivalent of Cl-/minute; 9/510 (Control/Drug treated); type: functional, Canis lupus familiaris, Urine
# In short: (§4)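 Intravenous dog clearance study. A priming iv injection of 1.5 mL/kg isoosmotic pH 7.4 phosphate buffer (20 mg PO4/kg) was given first. This was followed by infusion of 3 mL/min pH 7.4 buffer containing 4% mannitol (6.9 mg PO4/min) throughout the experiment. Urinary Na+, K+ and Cl- were measured by standard methods. Each value is the mean of the two highest consecutive 15-min collections.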
# [16] = tested on: Canis familiaris; experiment: Compound was tested for diuretic activity in dogs at 5 mg/kg dose after intravenous administration measured as microequivalent of K+/minute; 5/19 (Control/Drug treated); type: functional, Canis lupus familiaris, Urine; in short: as §4
# [17] = tested on: Pan troglodytes; experiment: Compound was tested for natriuretic activity in chimpanzee measured as microequivalent of Na+/minute at 1 mg/kg; mequiv of Na; type: functional; in short: as §3
# [18] = tested on: Pan troglodytes; experiment: Compound was tested for natriuretic activity in chimpanzee measured as microequivalent of Na+/minute at 1.0 mg/kg dose; mequiv of Na; type: functional; in short: as §3
# [19] = tested on: Pan troglodytes; experiment: Compound was tested for natriuretic activity in chimpanzee measured as microequivalent of Na+/minute at 0 mg/kg; mequiv of Na; type: functional; in short: as §3
# [20] = tested on: Pan troglodytes; experiment: Compound was tested for natriuretic activity in chimpanzee measured as microequivalent of Na+/minute at 0.0312 mg/kg; mequiv of Na; type: functional; in short: as §3
# [21] = tested on: Pan troglodytes; experiment: Compound was tested for natriuretic activity in chimpanzee measured as microequivalent of Na+/minute at 10 mg/kg; mequiv of Na; type: functional; in short: as §3
# [22] = Activity is measured as ratio of clearance of urate / […] at 0 mg/kg; Curate/Cinulin; type: functional
# In short: (§5)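 Inulin iv gave GFR, and urate clearance was measured by AutoAnalyzer. Controls came from three 20-min periods. Aqueous compound was given orally by nasal catheter, and the response was averaged over eight 15-20 min periods. Values are treatment minus control from single experiments.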
# [23] = Activity is measured as ratio of clearance of urate / […] at 0.0312 mg/kg; Curate/Cinulin; type: functional; in short: as §5
# [24] = Activity is measured as ratio of clearance of urate / […] at 1.0 mg/kg dose; Curate/Cinulin; type: functional; in short: as §5
# [25] = Activity is measured as ratio of clearance of urate / […] at 10 mg/kg; Curate/Cinulin; type: functional; in short: as §5
# [26] = organism: Pan troglodytes; experiment: Compound was tested for natriuretic activity in chimpanzee measured as microequivalent of Na+/minute at […]; mequiv of Na; type: functional; in short: as §3
# [27] = tested on: Canis familiaris; experiment: Compound was tested for diuretic activity in dogs at 5 mg/kg dose after intravenous administration measured as microequivalent of Cl-/minute (Control/Drug treated); type: functional, Canis lupus familiaris, Urine; settings: in the assay text read “oral” for “intravenous”
# [28] = tested on: Canis familiaris; experiment: Compound was tested for diuretic activity in dogs at 5 mg/kg dose after intravenous administration measured as microequivalent of K+/minute (Control/Drug treated); type: functional, Canis lupus familiaris, Urine; settings: in the assay text read “oral” for “intravenous”
# [29] = tested on: Canis familiaris; experiment: Compound was tested for diuretic activity in dogs at 5 mg/kg dose after oral administration measured as microequivalent of Na+/minute; remark: listed apart in the source
# [30] = Activity is measured as ratio of clearance of urate / […] at […]; Curate/Cinulin; type: functional; in short: as §5
# [31] = tested on: Canis familiaris; experiment: Compound was tested for diuretic activity in dogs at 5 mg/kg dose after intravenous administration measured as microequivalent of Na+/minute; 3/84 (Control/Drug treated); type: functional, Canis lupus familiaris, Urine
# [32] = tested on: Canis familiaris; experiment: Compound was tested for diuretic activity in dogs at 5 mg/kg dose after intravenous administration, activity is expressed as urine volume; 0.4/2; type: functional, Canis lupus familiaris
Structure (SMILES),Oral activity [1],Oral activity [2],Oral activity [3],Oral activity [6],Oral activity [7],Oral activity [8],Oral activity [9],Urine volume [10] [mL],further results
N=C(N)NC(=O)C1Cc2cc(C(=O)c3cccs3)c(Cl)c(Cl)c2O1 (stereo unspecified),4.8,1.2,4.9,143,72,159,98,212,Oral activity [4]: 1.2; Oral activity [5]: 4.8; Oral activity [11]: 4.9
O=C(c1cnsn1)c1cc2c(c(Cl)c1Cl)OC(C(=O)O)C2 (stereo unspecified),–,–,–,230,38,284,82,–,Oral activity [12]: 88; Na+ excretion [13]: 767 µequiv/min; Ratio [14]: 0.096
O=C(O)c1cc2cc(C(=O)c3cccs3)c(Cl)c(Cl)c2o1,9.8,1.6,6.9,88,32,131,62,270,Oral activity [12]: 396; Cl- excretion [15]: 510 µequiv/min; K+ excretion [16]: 19 µequiv/min; Ratio [14]: 0.061
O=C(c1cccs1)c1cc2c(c(Cl)c1Cl)OC(c1nnn[nH]1)C2 (stereo unspecified),–,–,–,16,13,29,16,–,–
O=C(c1cccs1)c1cc2c(c(Cl)c1Cl)O[C@@H](C(=O)O)C2 [listing 1 of 2 here],–,–,–,–,–,–,–,–,Oral activity [17]: 711 and 637; Oral activity [18]: 540; Oral activity [19]: 26; Oral activity [20]: 256; Oral activity [21]: 622 and 482; Ratio [22]: 0.013; Ratio [23]: 0.01; Ratio [24]: -0.019; Ratio [25]: 0.376 and 0.358; Oral activity [26]: 492
NNC(=O)C1Cc2cc(C(=O)c3cccs3)c(Cl)c(Cl)c2O1 (stereo unspecified),–,–,–,89,34,140,81,–,–
NC(=O)C1Cc2cc(C(=O)c3cccs3)c(Cl)c(Cl)c2O1 (stereo unspecified),3,1.7,2.1,11,7,25,9,229,Oral activity [27]: 3; Oral activity [28]: 1.7; Oral activity [29]: 2.1
O=C(c1cccs1)c1cc2c(c(Cl)c1Cl)O[C@@H](C(=O)O)C2 [listing 2 of 2 here],–,–,–,–,–,–,–,–,Ratio [30]: 0.157
CC(=O)c1cc2c(c(Cl)c1Cl)OC(C(=O)O)C2 (stereo unspecified),–,–,–,76,13,161,26,–,Oral activity [31]: 3; Urine volume [32]: 0.4 mL/min
